Hits are enriched below; roughly 1.5% of the tested compounds scored in any of these assays.
NTR1 ag: agonists of human neurotensin receptor NTR1; P30989; NTR1-U2OS beta-arrestin-GFP spot imaging, agonist mode; activation, % at 20 µM; actives 0.17% (n = 330,000); AID 493036;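 active = activation at or above 40% of the spot to cytoplasm intensity ratio, with at least 20 cells analyzed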;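 also: 0% = DMSO without peptide and 100% = 100 nM NTR1 peptide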
APJ antagonist: APJ receptor antagonism; inhibition, % at 20 µM; CHO-K1 APJ beta-arrestin complementation, luminescence; actives 0.32% (n = 330,000);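 active = inhibition above about 40% at 20 µM, limit read from the data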;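 also: cells challenged with 10 nM apelin-13 agonist together with compound; plate controls were apelin-13 plus DMSO wells for no effect and DMSO wells lacking apelin-13 for full effect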
CXCR6 block: CXCR6 (human) receptor inhibition; O00574; CHO-K1 PathHunter CXCR6 beta-arrestin, luminescence; inhibition, % at 20 µM; actives 0.36% (n = 360,000); in the data active = inhibition above about 34%, passing the limit was not always enough;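 also: antagonist mode with CXCL16 agonist at 10 nM final; 0% = 10 nM CXCL16 with DMSO and 100% = unstimulated wells without agonist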
CCR6 antag: CCR6 (human) receptor antagonism; P51684; CHO-K1 CCR6 PathHunter beta-arrestin, luminescence, CCL20-stimulated; inhibition, % at 20 µM; actives 0.49% (n = 340,000); AID 493098;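 active = compounds whose inhibition of the agonist-driven luminescence signal at 20 µM reaches about 50%, limit read from the data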;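 also: cells stimulated with CCL20 at 14 nM final; plate controls were DMSO with CCL20 for no effect and DMSO without agonist for full effect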
APJ agonist: APJ receptor agonism; P35414; CHO-K1 APJ PathHunter beta-arrestin, luminescence; 0% DMSO wells, 100% apelin; activation, % at 20 µM; actives 0.11% (n = 330,000);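 active = activation more than six SD over the plate average, tested at 20 µM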;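 also: 0% = DMSO alone and 100% = apelin-13 at 10 nM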
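Test system: CHO-K1 APJ beta-arrestin complementation cell line. Amount: cell density 1000 per well. Controls: DMSO negative, 10 nM Apelin-13 positive. Signal: luminescent beta-gal fragment complementation, chemiluminescent substrate. Read-out basis: agonist-driven arrestin binding to APJ. Timing: compound stimulation 90 min at 25 °C, detection 60 min.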
m5-HT2A agonist: mouse HTR2A agonism via beta-arrestin recruitment. activation, % at 7.6 µM. AID 624169. actives 0.66% (n = 360,000). CHO-K1 mHTR2A beta-arrestin complementation, luminescence; percent of 30 µM serotonin response;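 active = activation above a run cutoff, the mean activation of all tested compounds plus 3 SD, cut at about 14% in these data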;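 also: 0% = plate median of compound wells and 100% = 30 µM serotonin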
Target sequence (P35363 whole entry, looked up): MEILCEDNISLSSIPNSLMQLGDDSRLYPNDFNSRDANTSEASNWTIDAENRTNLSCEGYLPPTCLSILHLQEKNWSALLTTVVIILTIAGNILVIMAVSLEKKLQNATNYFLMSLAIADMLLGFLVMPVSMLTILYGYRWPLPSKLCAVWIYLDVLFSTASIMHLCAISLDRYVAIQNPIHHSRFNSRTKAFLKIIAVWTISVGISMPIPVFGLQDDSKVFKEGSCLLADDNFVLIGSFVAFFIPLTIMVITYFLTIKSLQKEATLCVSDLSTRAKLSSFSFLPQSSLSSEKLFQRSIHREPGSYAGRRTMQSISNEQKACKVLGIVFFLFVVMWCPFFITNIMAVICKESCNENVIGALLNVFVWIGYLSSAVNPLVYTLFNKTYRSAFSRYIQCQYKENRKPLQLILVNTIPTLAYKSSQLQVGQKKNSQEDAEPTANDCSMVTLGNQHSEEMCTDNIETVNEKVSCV
MOR ag counter: counter-screen for mouse HTR2A agonists: human mu opioid receptor agonists | U2OS OPRM1 beta-arrestin PathHunter, luminescence; DMSO 0%, DAMGO 9.3 µM 100% | actives 5.3% (n = 2,300) | shares compounds with m5-HT2A agonist | activation, % at 9.3 µM;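 active = mean activation above the mean of DMSO-only wells plus 3 SD, cut at about 0.5% in these data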
m5-HT2A ag conf: confirmation of mouse HTR2A serotonin receptor agonists; CHO-K1 PathHunter beta-arrestin recruitment, luminescence; DMSO 0%, 30 µM serotonin 100%; actives 19% (n = 2,300); shares compounds with m5-HT2A agonist; activation, % at 7.6 µM;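 active = mean activation across triplicates above the hit threshold derived in the original primary screen, cut at about 15% in these data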
Active calls of the source: *.

What do the screens show for `COc1cc(OC)c(OC)cc1CNCCc1ccc(F)cc1`?
NTR1 ag: 2; APJ antagonist: 9; CXCR6 block: 5; CCR6 antag: 12; APJ agonist: -2; m5-HT2A agonist: -4

Results for COc1ccc(CCNCc2ccccc2F)cc1OC ?
NTR1 ag: 1; APJ antagonist: 5; CXCR6 block: 3; CCR6 antag: -8; APJ agonist: -3; m5-HT2A agonist: 17*; MOR ag counter: -1; m5-HT2A ag conf: 6

Results for C=C1[C@H]2CC[C@H]3[C@]4(C)C[C@H](O[C@@H]5OC(CO)[C@@H](OSOOO)[C@H](OS(=O)(=O)O)[C@H]5OC(=O)CC(C)C)C[C@@H](C(=O)O)[C@H]4CC[C@]3(C2)[C@H]1O (stereo partly drawn) ?
NTR1 ag: -2; APJ antagonist: 1; CXCR6 block: -2; CCR6 antag: 6; APJ agonist: -4; m5-HT2A agonist: 0

What do the screens show for `CCOc1ccccc1CNCCc1ccc2c(c1)OCO2`?
NTR1 ag: 0; APJ antagonist: -2; CXCR6 block: 10; CCR6 antag: 17; APJ agonist: -2; m5-HT2A agonist: 53*; MOR ag counter: 0; m5-HT2A ag conf: 25*

Results for NCCc1c[nH]c2ccc(F)cc12 ?
NTR1 ag: -1; APJ antagonist: 11; APJ agonist: -6

What do the screens show for `CC[C@H]1CN2CC[C@@]3(C(=O)Nc4ccccc43)[C@@H]2C[C@@H]1/C(=C\OC)C(=O)OC`?
NTR1 ag: -2; APJ antagonist: -22; CXCR6 block: -6; CCR6 antag: -4; APJ agonist: -5; m5-HT2A agonist: -1

How did NCC(O)c1cc(O)c(O)cc1F (stereo not drawn) do in these assays?
NTR1 ag: 5; APJ antagonist: -5; CXCR6 block: 3; CCR6 antag: 1; APJ agonist: 3; m5-HT2A agonist: 56*; MOR ag counter: 0; m5-HT2A ag conf: 149*

How did Cc1ccc(N2C(=O)NC(=O)/C(=C/C=C/c3ccco3)C2=O)cc1 do in these assays?
NTR1 ag: 17; APJ antagonist: -38; CXCR6 block: 36; CCR6 antag: 53*; APJ agonist: 3; m5-HT2A agonist: -2

Results for N#Cc1c(/N=C/C2C(=O)NC(=S)NC2=O)sc2c1CCCC2 ?
NTR1 ag: -3; APJ antagonist: -6; CXCR6 block: -12; CCR6 antag: -1; APJ agonist: -5; m5-HT2A agonist: 15*; MOR ag counter: -1; m5-HT2A ag conf: 36*

What do the screens show for `CO[C@H]1CC=C2CCN3CCC4=C(CC(=O)OC4)[C@]23C1`?
NTR1 ag: 1; APJ antagonist: 18; CXCR6 block: 0; CCR6 antag: 0; APJ agonist: 0; m5-HT2A agonist: -1

What do the screens show for `Cc1ccccc1-n1c(/C=C/c2ccccn2)nc2ccccc2c1=O`?
NTR1 ag: 0; APJ antagonist: -13; CXCR6 block: 8; CCR6 antag: 13; APJ agonist: -3; m5-HT2A agonist: -4

How did CC(=O)O/C(=C1\CC2C3CC=C4CC(OC(C)=O)CCC4(C)C3CCC2(C)C1=O)C(F)(F)F (stereo not drawn) do in these assays?
CXCR6 block: 62*; CCR6 antag: 83*; m5-HT2A agonist: -3

How did CCCN(CCC)[C@@H]1CCc2cccc(O)c2C1 do in these assays?
NTR1 ag: 0; APJ antagonist: 10; CXCR6 block: 9; CCR6 antag: -7; APJ agonist: -7; m5-HT2A agonist: 58*; MOR ag counter: 0.8*; m5-HT2A ag conf: 126*

What do the screens show for `CCCN1CCC[C@@H]2Cc3nc(N)ncc3C[C@H]21`?
NTR1 ag: 1; APJ antagonist: 24; CCR6 antag: 15; APJ agonist: -2

Results for NCCNc1ccc([N+](=O)[O-])c2cccnc12 ?
NTR1 ag: 0; APJ antagonist: 20; CXCR6 block: 7; CCR6 antag: 4; APJ agonist: -2; m5-HT2A agonist: 22*; MOR ag counter: -1; m5-HT2A ag conf: 6

Source: PubChem
